This is an account of results in ChEMBL document CHEMBL4130342, “New semi-synthetic analogs of oleuropein show improved anticancer activity in vitro and in vivo” (Eur J Med Chem, 2017).

By pIC50 is commonly meant −log10 of the IC50, conventionally taken in molar units. Read a low pIC50 as a high IC50.

pIC50: −log10 of the molar value.

The assay deals with SK-BR-3. The assay can be described thus: Antiproliferative activity against human SKBR3 cells after 72 hrs by MTT reduction assay. To be noted: SK-BR-3, 72 h. It is filed as functional, cell-based. The method in brief: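 MTT reduction assay; adherent lines left to adhere overnight, suspension lines (HL-60, K562) seeded on the day. […] Incubation was 72 h at 37°C, with MTT added for the last 4 h. OD read at 545 nm (reference 690 nm). IC50 from 100(A0-A)/A0=50; means ± SD of 3 independent experiments.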
A general note: Tetrazolium assays rely on reduction of a dye to a coloured formazan, in cell work by metabolically active cells.
As for `C/C=C1/[C@H](O[C@@H]2O[C@H](CO)[C@@H](O)[C@H](O)[C@H]2O)OC=C(C(=O)OC)[C@H]1CC(=O)O`, the pIC50 was below 4.82.

`C/C=C1/[C@H](O[C@@H]2O[C@H](COC(C)=O)[C@@H](OC(C)=O)[C@H](OC(C)=O)[C@H]2OC(C)=O)OC=C(C(=O)O)[C@H]1CC(=O)O` gave a pIC50 below 4.70.

Regarding `C/C=C1/[C@H](O[C@@H]2O[C@H](CO)[C@@H](O)[C@H](O)[C@H]2O)OC=C(C(=O)OC)[C@H]1CC(=O)OCCc1ccc(OC)c(OC)c1`, the pIC50 was below 4.82.

`C=C(C)CCOC(=O)C[C@@H]1C(C(=O)OC)=CO[C@@H](O[C@@H]2O[C@H](COC(C)=O)[C@@H](OC(C)=O)[C@H](OC(C)=O)[C@H]2OC(C)=O)/C1=C/C` had a pIC50 below 4.82.

In turn, `C/C=C1/[C@H](O[C@@H]2O[C@H](COC(C)=O)[C@@H](OC(C)=O)[C@H](OC(C)=O)[C@H]2OC(C)=O)OC=C(C(=O)OC)[C@H]1CC(=O)O` gave a pIC50 below 4.82.

In the case of `C/C=C1/[C@H](O[C@@H]2O[C@H](COC(C)=O)[C@@H](OC(C)=O)[C@H](OC(C)=O)[C@H]2OC(C)=O)OC=C(C(=O)O)[C@H]1CC(=O)OCCCCCCCCCCCCCCCC`, the negative-log IC50 (pIC50) is below 4.70.

`C/C=C1/[C@H](O[C@@H]2O[C@H](COC(C)=O)[C@@H](OC(C)=O)[C@H](OC(C)=O)[C@H]2OC(C)=O)OC=C(C(=O)OC)[C@H]1CC(=O)OCCC1CCCCC1`: the negative logarithm of the IC50 (pIC50) is below 4.82.

The molecule `C/C=C1/[C@H](O[C@@H]2O[C@H](CO)[C@@H](O)[C@H](O)[C@H]2O)OC=C(C(=O)OC)[C@H]1CC(=O)OCC` (stereo in doubt) showed a negative logarithm of the IC50 (pIC50) below 4.82.

In turn, `C/C=C1/[C@H](O[C@@H]2O[C@H](CO)[C@@H](O)[C@H](O)[C@H]2O)OC=C(C(=O)O)[C@H]1CC(=O)OC` (stereo in doubt) gave a pIC50 below 4.70.

For `C/C=C1/[C@H](O[C@@H]2O[C@H](COC(C)=O)[C@@H](OC(C)=O)[C@H](OC(C)=O)[C@H]2OC(C)=O)OC=C(C(=O)OC)[C@H]1CC(=O)OCCc1ccc(OC)cc1` (stereo in doubt), the pIC50 was below 4.70.

As for `C/C=C1/[C@H](O[C@@H]2O[C@H](COC(C)=O)[C@@H](OC(C)=O)[C@H](OC(C)=O)[C@H]2OC(C)=O)OC=C(C(=O)OC)[C@H]1CC(=O)OCCc1ccc(OC)c(OC)c1` (stereo in doubt), the pIC50 is below 4.82.

As to `C=CCOC(=O)C[C@@H]1C(C(=O)OC)=CO[C@@H](O[C@@H]2O[C@H](COC(C)=O)[C@@H](OC(C)=O)[C@H](OC(C)=O)[C@H]2OC(C)=O)/C1=C/C` (stereo in doubt), the pIC50 is below 4.70.

The molecule `C/C=C1/[C@H](O[C@@H]2O[C@H](CO)[C@@H](O)[C@H](O)[C@H]2O)OC=C(C(=O)OC)[C@H]1CC(=O)OCc1ccccc1` (stereo in doubt) showed a pIC50 below 4.82.

`C=C(C)CCOC(=O)C[C@@H]1C(C(=O)OC)=CO[C@@H](O[C@@H]2O[C@H](CO)[C@@H](O)[C@H](O)[C@H]2O)/C1=C/C` (stereo in doubt) gave a pIC50 below 4.82.

`C/C=C1/[C@H](O[C@@H]2O[C@H](CO)[C@@H](O)[C@H](O)[C@H]2O)OC=C(C(=O)OC)[C@H]1CC(=O)OCCCc1ccc(OC)c(OC)c1` (stereo in doubt) gave a pIC50 below 4.70.

On to `C/C=C1/[C@H](O[C@@H]2O[C@H](CO)[C@@H](O)[C@H](O)[C@H]2O)OC=C(C(=O)OC)[C@H]1CC(=O)OCCc1ccc(OC)cc1` (stereo in doubt), for which the pIC50 was below 4.70.

`C/C=C1/[C@H](O[C@@H]2O[C@H](COC(C)=O)[C@@H](OC(C)=O)[C@H](OC(C)=O)[C@H]2OC(C)=O)OC=C(C(=O)OC)[C@H]1CC(=O)OCCCC` (stereo in doubt) showed a pIC50 below 4.82.

The molecule `C/C=C1/[C@H](O[C@@H]2O[C@H](COC(C)=O)[C@@H](OC(C)=O)[C@H](OC(C)=O)[C@H]2OC(C)=O)OC=C(C(=O)O)[C@H]1CC(=O)OC` (stereo in doubt) gave a pIC50 below 4.70.

In turn, `C/C=C1/[C@H](O[C@@H]2O[C@H](CO)[C@@H](O)[C@H](O)[C@H]2O)OC=C(C(=O)OC)[C@H]1CC(=O)OCc1ccc2c(c1)OCCO2` (stereo in doubt) gave a pIC50 below 4.82.

`C/C=C1/[C@H](O[C@@H]2O[C@H](CO)[C@@H](O)[C@H](O)[C@H]2O)OC=C(C(=O)OC)[C@H]1CC(=O)OC` (stereo in doubt) showed a negative-log IC50 (pIC50) below 4.82.

As for `C/C=C1/[C@H](O[C@@H]2O[C@H](COC(C)=O)[C@@H](OC(C)=O)[C@H](OC(C)=O)[C@H]2OC(C)=O)OC=C(C(=O)OC)[C@H]1CC(=O)OCCc1ccc2c(c1)OCCO2` (stereo in doubt), the negative-log IC50 (pIC50) was below 4.82.

Turning to `C/C=C1/[C@H](O[C@@H]2O[C@H](COC(C)=O)[C@@H](OC(C)=O)[C@H](OC(C)=O)[C@H]2OC(C)=O)OC=C(C(=O)OC)[C@H]1CC(=O)OCc1ccco1` (stereo in doubt), the pIC50 is below 4.82.

`C/C=C1/[C@H](O[C@@H]2O[C@H](CO)[C@@H](O)[C@H](O)[C@H]2O)OC=C(C(=O)OC)[C@H]1CC(=O)OCCc1ccc(F)cc1` (stereo in doubt) had a negative-log IC50 (pIC50) below 4.70.

The molecule `C/C=C1/[C@H](O[C@@H]2O[C@H](COC(C)=O)[C@@H](OC(C)=O)[C@H](OC(C)=O)[C@H]2OC(C)=O)OC=C(C(=O)OC)[C@H]1CC(=O)OCCC(C)C` (stereo in doubt) gave a negative-log IC50 (pIC50) below 4.82.

`C/C=C1/[C@H](O[C@@H]2O[C@H](COC(C)=O)[C@@H](OC(C)=O)[C@H](OC(C)=O)[C@H]2OC(C)=O)OC=C(C(=O)OC)[C@H]1CC(=O)OCCCc1ccc(OC)c(OC)c1` (stereo in doubt) had a pIC50 below 4.70.

For the molecule `C/C=C1/[C@H](O[C@@H]2O[C@H](CO)[C@@H](O)[C@H](O)[C@H]2O)OC=C(C(=O)OC)[C@H]1CC(=O)NCCC` (stereo in doubt), the negative logarithm of the IC50 (pIC50) is below 4.70.

In the case of `C/C=C1/[C@H](O[C@@H]2O[C@H](CO)[C@@H](O)[C@H](O)[C@H]2O)OC=C(C(=O)OC)[C@H]1CC(=O)OCCc1ccc([N+](=O)[O-])cc1` (stereo in doubt), the pIC50 was below 4.70.

Consider `C#CCOC(=O)C[C@@H]1C(C(=O)OC)=CO[C@@H](O[C@@H]2O[C@H](COC(C)=O)[C@@H](OC(C)=O)[C@H](OC(C)=O)[C@H]2OC(C)=O)/C1=C/C` (stereo in doubt), for which the negative logarithm of the IC50 (pIC50) is below 4.82.

Turning to `C/C=C1/[C@H](O[C@@H]2O[C@H](COC(C)=O)[C@@H](OC(C)=O)[C@H](OC(C)=O)[C@H]2OC(C)=O)OC=C(C(=O)OC)[C@H]1CC(=O)OCc1ccccc1` (stereo in doubt), the negative logarithm of the IC50 (pIC50) is below 4.82.

Take `C/C=C1/[C@H](O[C@@H]2O[C@H](COC(C)=O)[C@@H](OC(C)=O)[C@H](OC(C)=O)[C@H]2OC(C)=O)OC=C(C(=O)OC)[C@H]1CC(=O)OCc1ccc2c(c1)OCCO2` (stereo in doubt): the pIC50 was below 4.82.

`C/C=C1/[C@H](O[C@@H]2O[C@H](COC(C)=O)[C@@H](OC(C)=O)[C@H](OC(C)=O)[C@H]2OC(C)=O)OC=C(C(=O)OC)[C@H]1CC(=O)OCC` (stereo in doubt) gave a negative-log IC50 (pIC50) below 4.82.

As for `C/C=C1/[C@H](O[C@@H]2O[C@H](CO)[C@@H](O)[C@H](O)[C@H]2O)OC=C(C(=O)OC)[C@H]1CC(=O)OCCc1ccc2c(c1)OCCO2` (stereo in doubt), the pIC50 was below 4.70.

Consider `C/C=C1/[C@H](O[C@@H]2O[C@H](CO)[C@@H](O)[C@H](O)[C@H]2O)OC=C(C(=O)OC)[C@H]1CC(=O)OCc1ccco1` (stereo in doubt), for which the pIC50 is below 4.82.

The molecule `C/C=C1/[C@H](O[C@@H]2O[C@H](COC(C)=O)[C@@H](OC(C)=O)[C@H](OC(C)=O)[C@H]2OC(C)=O)OC=C(C(=O)OC)[C@H]1CC(=O)OCCc1ccc(F)cc1` (stereo in doubt) had a negative-log IC50 (pIC50) below 4.70.

Regarding `C/C=C1/[C@H](O[C@@H]2O[C@H](CO)[C@@H](O)[C@H](O)[C@H]2O)OC=C(C(=O)OC)[C@H]1CC(=O)OCCCC` (stereo in doubt), the pIC50 was below 4.82.

`C/C=C1/[C@H](O[C@@H]2O[C@H](COC(C)=O)[C@@H](OC(C)=O)[C@H](OC(C)=O)[C@H]2OC(C)=O)OC=C(C(=O)OC)[C@H]1CC(=O)OCc1ccc(OC)c(OC)c1` (stereo in doubt): the pIC50 was below 4.82.

In turn, `C/C=C1/[C@H](O[C@@H]2O[C@H](COC(C)=O)[C@@H](OC(C)=O)[C@H](OC(C)=O)[C@H]2OC(C)=O)OC=C(C(=O)OC)[C@H]1CC(=O)OC` (stereo in doubt) had a pIC50 below 4.82.

For the molecule `C/C=C1/[C@H](O[C@@H]2O[C@H](CO)[C@@H](O)[C@H](O)[C@H]2O)OC=C(C(=O)OC)[C@H]1CC(=O)OCCC` (stereo in doubt), the negative logarithm of the IC50 (pIC50) is below 4.82.

For `C/C=C1/[C@H](O[C@@H]2O[C@H](COC(C)=O)[C@@H](OC(C)=O)[C@H](OC(C)=O)[C@H]2OC(C)=O)OC=C(C(=O)OC)[C@H]1CC(=O)SCCC` (stereo in doubt), the pIC50 is below 4.82.

Turning to `C/C=C1/[C@H](O[C@@H]2O[C@H](COC(C)=O)[C@@H](OC(C)=O)[C@H](OC(C)=O)[C@H]2OC(C)=O)OC=C(C(=O)OC)[C@H]1CC(=O)OCCc1ccc([N+](=O)[O-])cc1` (stereo in doubt), the negative-log IC50 (pIC50) was below 4.70.

In turn, `C#CCOC(=O)C[C@@H]1C(C(=O)OC)=CO[C@@H](O[C@@H]2O[C@H](CO)[C@@H](O)[C@H](O)[C@H]2O)/C1=C/C` (stereo in doubt) had a negative-log IC50 (pIC50) below 4.82.

`C/C=C1/[C@H](O[C@@H]2O[C@H](CO)[C@@H](O)[C@H](O)[C@H]2O)OC=C(C(=O)OC)[C@H]1CC(=O)OCc1ccc(OC)c(OC)c1` (stereo in doubt) showed a pIC50 below 4.82.

`C/C=C1/[C@H](O[C@@H]2O[C@H](COC(C)=O)[C@@H](OC(C)=O)[C@H](OC(C)=O)[C@H]2OC(C)=O)OC=C(C(=O)OC)[C@H]1CC(=O)SCCc1ccccc1` (stereo in doubt) gave a pIC50 below 4.82.

On to `OCCc1ccc(O)c(O)c1` [HYDROXYTYROSOL], for which the pIC50 is 3.70.

As to `C/C=C1/[C@H](O[C@@H]2O[C@H](CO)[C@@H](O)[C@H](O)[C@H]2O)OC=C(C(=O)OC)[C@H]1CC(=O)OCCc1ccc(O)cc1` [LIGSTROSIDE], the pIC50 is below 4.70.
